Measured values: ChEMBL document CHEMBL1143108, “Design and SAR of selective T-type calcium channel antagonists containing a biaryl sulfonamide core” (Bioorg Med Chem Lett, 2008)

Legend:
[1] = molecular target: T1, Voltage-dependent T-type calcium channel subunit alpha-1H (Homo sapiens, UniProt O95180); assay: Antagonist activity at human alpha1H T-type calcium channel expressed in HEK293 cells at 1 uM by patch clamp technique; assay type: functional, cell-based
Procedure, shortened: (§1)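 Whole-cell patch clamp. Peak inward current measured before and after compound addition to the bath.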

[2] = molecular target: T1, Voltage-dependent T-type calcium channel subunit alpha-1H; assay: Antagonist activity at human alpha1H T-type calcium channel expressed in HEK293 cells by patch clamp technique; assay type: functional, cell-based; procedure, shortened: as §1
[3] = molecular target: Voltage-gated L-type calcium channel (Rattus norvegicus, UniProt P22002+Q02485+P27732); assay: Antagonist activity at L-type calcium channel in rat aorta; assay type: functional, tissue-based
Procedure, shortened: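 Rat aorta rings contracted near-maximally with KCl. Test compound added at increasing doses, and IC50 taken for inhibition of force as a functional L-type calcium channel read-out.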

[4] = Ratio of IC50 for L-type calcium channel in rat aorta method to IC50 for human T-type calcium channel in patch clamp method; assay type: tissue-based

T1 sequence (O95180 whole entry): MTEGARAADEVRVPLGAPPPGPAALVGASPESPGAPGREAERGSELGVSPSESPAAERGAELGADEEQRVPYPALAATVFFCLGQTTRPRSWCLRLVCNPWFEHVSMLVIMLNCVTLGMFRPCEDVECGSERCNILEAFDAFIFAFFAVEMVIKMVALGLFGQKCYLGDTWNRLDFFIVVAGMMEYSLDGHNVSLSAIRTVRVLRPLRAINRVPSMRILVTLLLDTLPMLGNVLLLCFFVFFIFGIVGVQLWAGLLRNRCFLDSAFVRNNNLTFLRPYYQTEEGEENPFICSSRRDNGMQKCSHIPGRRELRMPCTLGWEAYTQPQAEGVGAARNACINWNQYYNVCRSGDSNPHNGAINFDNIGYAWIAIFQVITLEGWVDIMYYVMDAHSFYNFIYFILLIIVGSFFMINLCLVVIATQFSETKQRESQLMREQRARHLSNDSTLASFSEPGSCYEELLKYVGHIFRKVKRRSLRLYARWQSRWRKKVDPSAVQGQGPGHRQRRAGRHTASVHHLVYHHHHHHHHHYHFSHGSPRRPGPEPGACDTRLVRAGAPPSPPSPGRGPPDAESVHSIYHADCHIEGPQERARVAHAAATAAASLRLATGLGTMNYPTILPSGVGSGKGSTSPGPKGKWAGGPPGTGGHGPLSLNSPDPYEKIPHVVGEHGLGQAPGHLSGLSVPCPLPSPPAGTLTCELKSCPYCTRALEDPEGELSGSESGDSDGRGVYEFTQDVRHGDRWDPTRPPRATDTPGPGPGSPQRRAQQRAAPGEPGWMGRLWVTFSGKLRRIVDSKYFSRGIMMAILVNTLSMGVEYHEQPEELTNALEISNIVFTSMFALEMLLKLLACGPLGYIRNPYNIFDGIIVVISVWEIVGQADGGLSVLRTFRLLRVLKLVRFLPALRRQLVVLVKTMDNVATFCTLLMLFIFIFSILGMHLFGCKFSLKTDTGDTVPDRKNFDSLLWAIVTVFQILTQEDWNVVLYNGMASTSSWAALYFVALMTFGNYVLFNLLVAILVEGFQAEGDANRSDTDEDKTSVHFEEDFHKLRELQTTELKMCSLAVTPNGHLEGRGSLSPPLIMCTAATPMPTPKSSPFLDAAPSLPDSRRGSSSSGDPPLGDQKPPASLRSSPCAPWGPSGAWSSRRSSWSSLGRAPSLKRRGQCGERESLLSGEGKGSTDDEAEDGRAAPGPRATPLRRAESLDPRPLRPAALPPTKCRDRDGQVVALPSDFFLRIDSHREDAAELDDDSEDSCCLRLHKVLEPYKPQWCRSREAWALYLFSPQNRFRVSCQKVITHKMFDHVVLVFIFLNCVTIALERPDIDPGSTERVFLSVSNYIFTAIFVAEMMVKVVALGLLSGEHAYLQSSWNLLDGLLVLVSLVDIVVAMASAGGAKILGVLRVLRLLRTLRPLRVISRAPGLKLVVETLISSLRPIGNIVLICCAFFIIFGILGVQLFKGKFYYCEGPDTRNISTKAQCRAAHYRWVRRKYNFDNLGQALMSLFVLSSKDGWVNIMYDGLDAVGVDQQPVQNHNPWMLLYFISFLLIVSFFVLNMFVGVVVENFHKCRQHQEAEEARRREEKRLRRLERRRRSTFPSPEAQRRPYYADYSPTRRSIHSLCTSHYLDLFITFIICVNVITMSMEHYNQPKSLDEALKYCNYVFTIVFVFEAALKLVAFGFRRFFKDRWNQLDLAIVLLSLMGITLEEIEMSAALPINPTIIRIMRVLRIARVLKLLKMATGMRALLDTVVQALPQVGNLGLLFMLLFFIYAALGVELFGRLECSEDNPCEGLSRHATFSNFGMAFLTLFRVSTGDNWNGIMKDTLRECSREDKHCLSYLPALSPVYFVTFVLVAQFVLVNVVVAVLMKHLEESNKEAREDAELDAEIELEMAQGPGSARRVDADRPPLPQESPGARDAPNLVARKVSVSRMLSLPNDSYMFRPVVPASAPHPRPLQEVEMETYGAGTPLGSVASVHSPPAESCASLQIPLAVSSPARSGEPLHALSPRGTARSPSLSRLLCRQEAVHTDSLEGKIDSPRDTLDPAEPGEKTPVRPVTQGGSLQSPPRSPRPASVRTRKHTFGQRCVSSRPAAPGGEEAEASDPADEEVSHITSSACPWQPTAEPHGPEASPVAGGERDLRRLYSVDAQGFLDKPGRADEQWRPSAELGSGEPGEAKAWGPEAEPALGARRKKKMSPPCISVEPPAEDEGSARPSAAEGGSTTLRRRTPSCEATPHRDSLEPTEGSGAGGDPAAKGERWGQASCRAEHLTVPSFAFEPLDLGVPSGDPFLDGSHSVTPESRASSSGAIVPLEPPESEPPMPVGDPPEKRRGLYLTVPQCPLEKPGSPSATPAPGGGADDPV

CN(CC(=O)Nc1cccc(S(=O)(=O)N(CC(=O)O)c2cccc(Cl)c2)c1)C(=O)OCc1ccccc1
inhibition [1]: 11%

CC(C)OC(=O)CN(c1cccc(Cl)c1)S(=O)(=O)c1cccc(NC(=O)CCc2ccccc2)c1
IC50 [2]: 0.54 µM
IC50 [3]: > 30 µM
Ratio IC50 [4]: > 55

CC(=O)N(CCCN(C)C(=O)c1ccc(Oc2ccccc2)cc1)Cc1cccc(Cl)c1
inhibition [1]: 5%

CC(C)OC(=O)c1ccc(NC(=O)CN(C)C(=O)OCc2ccccc2)cc1-c1cccc(Cl)c1
inhibition [1]: 24%

CC(C)OC(=O)CN(c1cccc(Cl)c1)S(=O)(=O)c1cccc(NC(=O)CN(C)C(=O)OCc2ccccc2)c1
IC50 [2]: 0.24 µM
inhibition [1]: 78%
IC50 [3]: 15 µM
Ratio IC50 [4]: 62

CC(C)CCCN(c1cccc(Cl)c1)S(=O)(=O)c1cccc(NC(=O)CN(C)C(=O)OCc2ccccc2)c1
IC50 [2]: 0.18 µM
IC50 [3]: 12 µM
Ratio IC50 [4]: 67

CC1=C(C(=O)OC(C)C)C(c2cccc(Cl)c2)N(CCCN(C)C(=O)c2ccc(Oc3ccccc3)cc2)C(=O)N1 (single isomer, unassigned; enantiomer 1)
IC50 [2]: 0.18 µM

CC(C)NC(=O)CN(c1cccc(Cl)c1)S(=O)(=O)c1cccc(NC(=O)CN(C)C(=O)OCc2ccccc2)c1
IC50 [2]: 1.7 µM
IC50 [3]: > 30 µM
Ratio IC50 [4]: > 17

CC(C)OC(=O)CN(c1cccc(Cl)c1)S(=O)(=O)c1cccc(NC(=O)CCNC(=O)OCc2ccccc2)c1
IC50 [2]: 0.42 µM
inhibition [1]: 73%
IC50 [3]: 17 µM
Ratio IC50 [4]: 41

CC(=O)N(CCCN(C)S(=O)(=O)c1ccc(Oc2ccccc2)cc1)C(CC(=O)OC(C)C)c1cccc(Cl)c1 (stereo unspecified)
inhibition [1]: 17%

CC1=C(C(=O)OC(C)C)C(c2cccc(Cl)c2)N(CCCN(C)C(=O)c2ccc(Oc3ccccc3)cc2)C(=O)N1 (stereo unspecified)
IC50 [2]: 0.25 µM
IC50 [3]: 2.1 µM

COCC(=O)O[C@]1(CCN(C)CCCc2nc3ccccc3[nH]2)CCc2cc(F)ccc2[C@@H]1C(C)C [MIBEFRADIL]
IC50 [3]: 7 µM

CC(C)OC(=O)c1ccc(NC(=O)CCc2ccccc2)cc1-c1cccc(Cl)c1
inhibition [1]: 6%

CC(=O)N(CCCN(C)S(=O)(=O)c1ccc(Oc2ccccc2)cc1)Cc1cccc(Cl)c1
inhibition [1]: 30%

CC1=C(C(=O)OC(C)C)C(c2cccc(Cl)c2)N(CCCN(C)C(=O)c2ccc(Oc3ccccc3)cc2)C(=O)N1 (single isomer, unassigned; enantiomer 2)
IC50 [2]: 0.65 µM
IC50 [3]: 3.8 µM

CCOC(=O)CN(c1cccc(Cl)c1)S(=O)(=O)c1cccc(NC(=O)CN(C)C(=O)OCc2ccccc2)c1
inhibition [1]: 35%

CN(CC(=O)Nc1cccc(S(=O)(=O)N(Cc2ccccc2)c2cccc(Cl)c2)c1)C(=O)OCc1ccccc1
IC50 [2]: 0.11 µM
IC50 [3]: 12 µM
Ratio IC50 [4]: 109

CC(C)OC(=O)CN(c1cccc(Cl)c1)S(=O)(=O)c1cccc(NC(=O)Cc2ccccc2)c1
inhibition [1]: 40%

CC(=O)Nc1cccc(S(=O)(=O)N(CC(=O)OC(C)C)c2cccc(Cl)c2)c1
inhibition [1]: 0%

CN(C)CCNC(=O)CN(c1cccc(Cl)c1)S(=O)(=O)c1cccc(NC(=O)CN(C)C(=O)OCc2ccccc2)c1
inhibition [1]: 22%
